Assay results of several laboratories.
Protocols differ between the studies behind these lines.

Cc1cc(Nc2cc(N3CCN(C)CC3)nc(/C=C/c3ccccc3)n2)n[nH]1 has a Vd/F of 907 L (human, plasma; oral, 200 mg/m², multiple doses, patients).
C[C@@]1(c2cc(NC(=O)c3ccc(C#N)cn3)ccc2F)C=CSC(N)=N1 has a Vd/F of 210 L (human, plasma; oral, 10 mg, single dose).
For CCNCCCNC/C=C\CNCCCNCC, the Vd was 2.12 L/kg (human, plasma; intravenous, 50 mg, patients, infusion).
The Vd/F of COc1cc(C(=O)NC2CCN(C)CC2)c(F)cc1Nc1ncc(C(F)(F)F)c(Oc2cccc3c2C(=O)N(C)C3)n1 is reported as 520 L (human, plasma; oral, 25 mg, multiple doses, once daily, patients).
For CC(C)(Sc1ccncc1-c1ccc(C#N)c2ccccc12)C(=O)O, the Vd/F was 625 L (male human, plasma; oral, 5 mg, single dose, fed, healthy volunteers).
COc1ccc([C@@H]2CN(C(=O)[C@@H](O)CO)C[C@@]2(C)[C@@H](C)O)cc1OC1CN(c2ccc(C)cn2)C1 gave a Vd/F of 55.7 L (human, plasma; oral, 1.5 mg, single dose, healthy volunteers).
For CC(C)(C)c1ccc(O)c(CN(Cc2cc(C(C)(C)C)ccc2O)C2CCC(NC(N)=O)CC2)c1 (centres unmarked), the Cmax was 550 ng/g (male C57BL/6 mouse, brain; oral, 10 mg/kg, single dose).
With CO[C@H]1CC[C@H](N2C(=O)CNc3ncc(-c4ccc(C(C)(C)O)nc4)nc32)CC1 the Vd/F was 186 L (human, plasma; oral, 45 mg, patients).
